The values that follow come from ChEMBL document CHEMBL3232972, “Synthesis and biological evaluation of some novel pyrido[1,2-a]pyrimidin-4-ones as antimalarial agents” (Eur J Med Chem, 2014).

pIC50: −log10 of the molar value.

The subject of assay [1] is Plasmodium falciparum. Nature of the assay: Antimalarial activity against erythrocytic stages of chloroquine-sensitive Plasmodium falciparum 3D7 infected in human O-positive erythrocytes after 48 hrs by SYBR Green-I fluorescence-based method. Format: functional, organism-based. As to conditions: 3D7, 48 h.
Assay [2] in a line: Cytotoxicity against human HuH7 cells after 24 hrs by MTT assay. It counts as cell-based. Particulars: Huh-7, 24 h. In a few lines: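 Huh-7 cells in DMEM with 10% FBS and gentamicin, seeded at 10⁴ cells per well and left overnight. Compounds added for 24 h at 37 °C, 5% CO2, with 10% DMSO as positive control. MTT added for a further 3 h. Formazan dissolved in DMSO after centrifugation, read at 570 nm. IC50 from dose-response curves.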
For orientation: Tetrazolium dyes change colour on reduction, which living cells bring about.

A short description of assay [3]: Selectivity index, ratio for IC50 for human HuH7 cells to IC50 for erythrocytic stages of chloroquine-sensitive Plasmodium falciparum 3D7. It counts as functional, Huh-7.

As for `COc1ccc(-c2ccc3ncc(C(=O)NCc4cccc(F)c4)c(=O)n3c2)cc1`, in assay [1], the pIC50 is below 4.00.

Consider `COc1ccc(-c2ccc3ncc(C(=O)NCc4ccc(C(F)(F)F)cc4)c(=O)n3c2)cc1`, for which the pIC50 in assay [1] was below 4.00.

With `O=C(NC1CC1)c1cccnc1N1CCN(C(=O)Nc2cnc3ccccn3c2=O)CC1`, the negative logarithm of the IC50 (pIC50) in assay [1] is below 4.00.

For `O=C(NCCN1CCOCC1)c1cnc2ccccn2c1=O`, the negative logarithm of the IC50 (pIC50) in assay [1] is below 4.00.

In assay [1], `O=C(Nc1cnc2ccc(Cl)cn2c1=O)OCc1cccnc1` gave a pIC50 below 4.00.

With `O=C(NCc1ccc(C(F)(F)F)cc1)Nc1cnc2ccc(Cl)cn2c1=O`, the pIC50 in assay [1] is below 4.00.

In turn, `O=C(NCc1ccc(C(F)(F)F)cc1)Nc1cnc2ccccn2c1=O` gave a negative logarithm of the IC50 (pIC50) in assay [1] below 4.00.

In assay [1], `Cc1ccn2c(=O)c(NC(=O)N(Cc3ccccc3)C(C)C)cnc2c1` gave a pIC50 below 4.00.

Consider `O=C(NCc1ccccc1C(F)(F)F)Nc1cnc2ccccn2c1=O`, for which, in assay [1], the pIC50 was 4.00.

As for `O=C(NCc1ccc(F)cc1F)c1cnc2ccccn2c1=O`, the values for the negative-log IC50 (pIC50) in assay [1] and in assay [2] were 4.23 and below 3.70, respectively. Besides, the “Ratio IC50” value in assay [3] is given as above 3.3.

In the case of `CC(C)N(Cc1ccccc1)C(=O)Nc1cnc2ccccn2c1=O`, the pIC50 in assay [1] was 4.15.

`O=C(Nc1ncccc1OCc1ccccc1)Nc1cnc2ccccn2c1=O` had a negative logarithm of the IC50 (pIC50) in assay [1] below 4.00.

In turn, `CC(C)C[C@@H](C#N)NC(=O)Nc1cnc2ccccn2c1=O` gave a pIC50 in assay [1] below 4.00.

`COc1ccc(CNC(=O)c2cnc3ccccn3c2=O)cc1` had a pIC50 in assay [1] below 4.00.

Consider `O=C(NC1CCN(Cc2ccccc2)CC1)c1cnc2ccccn2c1=O`, for which, in assay [1], the pIC50 is below 4.00.

For the molecule `O=C(NCc1ccccc1C(F)(F)F)c1cnc2ccccn2c1=O`, the negative-log IC50 (pIC50) in assay [1] is below 4.00.

`CC(C)(C)OC(=O)N1CCN(C(=O)Nc2cnc3ccc(Cl)cn3c2=O)CC1` showed a negative logarithm of the IC50 (pIC50) in assay [1] below 4.00.

On to `O=C(NCc1ccc(C(F)(F)F)cc1)c1cnc2ccccn2c1=O`, for which the pIC50 in assay [1] is 4.43; in assay [2], below 3.70. Moreover, the “Ratio IC50” value in assay [3] is reported as above 5.4.

Turning to `NC(=O)[C@H](Cc1ccccc1)NC(=O)Nc1cnc2ccccn2c1=O`, the negative-log IC50 (pIC50) in assay [1] was below 4.00.

As to `O=C(NCc1cccc(C(F)(F)F)c1)c1cnc2ccccn2c1=O`, the negative-log IC50 (pIC50) is 4.19 in assay [1] and below 3.70 in assay [2]. For the same molecule, in assay [3], the “Ratio IC50” value is above 3.

In the case of `O=C(Nc1cnc2ccccn2c1=O)OCc1cccc(F)c1`, the pIC50 in assay [1] was 4.48; in assay [2], below 4.00. Moreover, the “Ratio IC50” value in assay [3] is on record as above 3.

As for `O=C(c1cnc2ccccn2c1=O)N(Cc1ccccc1F)C1CC1`, the negative-log IC50 (pIC50) in assay [1] was below 4.00.

In assay [1], `COc1ccc(-c2ccc3ncc(C(=O)NCC4CCCO4)c(=O)n3c2)cc1` (configuration not stated) had a negative-log IC50 (pIC50) of 4.00.

For `O=C(Nc1cnc2ccccn2c1=O)OCc1ccc2c(c1)OCO2`, the negative-log IC50 (pIC50) in assay [1] was below 4.00.

In assay [1], `Cc1noc(C)c1NC(=O)c1cnc2ccccn2c1=O` gave a pIC50 below 4.00.

Turning to `O=C(NCc1cccs1)Nc1cnc2ccc(Cl)cn2c1=O`, the negative logarithm of the IC50 (pIC50) in assay [1] is below 4.00.

In assay [1], `O=C(NCCC(c1ccccc1)c1ccccc1)Nc1cnc2ccccn2c1=O` gave a negative logarithm of the IC50 (pIC50) below 4.00.

Consider `CC(C)C[C@H](NC(=O)Nc1cnc2ccccn2c1=O)C(N)=O`, for which, in assay [1], the negative-log IC50 (pIC50) was below 4.00.

Turning to `COc1ccc(C(C)NC(=O)c2cnc3ccccn3c2=O)cc1` (configuration not stated), the negative-log IC50 (pIC50) in assay [1] is below 4.00.

Turning to `Cc1ccn2c(=O)c(C(=O)NCc3ccc(C(F)(F)F)cc3)cnc2c1`, the pIC50 was 4.15 in assay [1] and below 4.00 in assay [2]. For the same molecule, the “Ratio IC50” value in assay [3] is recorded as above 1.4.

In assay [1], `O=C(Nc1ncccc1OCc1ccccc1)c1cnc2ccccn2c1=O` showed a negative-log IC50 (pIC50) of 4.00.

In assay [1], `CCOC(=O)[C@H](Cc1ccccc1)NC(=O)Nc1cnc2ccccn2c1=O` had a pIC50 below 4.00.

Regarding `O=C(NCc1cccc(F)c1)c1cnc2ccccn2c1=O`, in assay [1], the pIC50 is 4.37.

`O=C(Nc1cnc2ccc(Cl)cn2c1=O)OCc1ccccn1` had a pIC50 in assay [1] below 4.00.

Take `CCCCCOc1cccnc1NC(=O)c1cnc2ccccn2c1=O`: the negative logarithm of the IC50 (pIC50) in assay [1] is below 4.00.

In assay [1], `CC(C)N(Cc1ccccc1)C(=O)Nc1cnc2ccc(Cl)cn2c1=O` had a negative logarithm of the IC50 (pIC50) below 4.00.

`N#C[C@H](Cc1ccccc1)NC(=O)Nc1cnc2ccccn2c1=O`: the pIC50 in assay [1] was below 4.00.

The molecule `O=C(NCc1ccccc1C(F)(F)F)Nc1cnc2ccc(Cl)cn2c1=O` showed a negative-log IC50 (pIC50) in assay [1] below 4.00.

Consider `O=C(Nc1cnc2ccc(Cl)cn2c1=O)N1CCN(C(=O)c2ccco2)CC1`, for which the negative logarithm of the IC50 (pIC50) in assay [1] was below 4.00.

`COCCNC(=O)Nc1cnc2ccc(Cl)cn2c1=O` showed a pIC50 in assay [1] below 4.00.

`O=C(Nc1cnc2ccc(Cl)cn2c1=O)OCc1cccc(F)c1` had a negative-log IC50 (pIC50) in assay [1] below 4.00.

Regarding `O=C(NCc1cccc(C(F)(F)F)c1)Nc1cnc2ccc(Cl)cn2c1=O`, the negative-log IC50 (pIC50) in assay [1] was below 4.00.

What is called pIC50 is the IC50 on a negative log10 scale, so that one unit is a factor of ten. The low end stands for a high IC50, the high end for a low IC50.
